Like-named read-outs stand apart in the source and are kept apart here.
How the values were obtained:
B6C3F1 mice [1] = conditions: dermal exposure; Supplemental Table 8; ref Weatherly et al., 2021; cited from earlier work
B6C3F1 mice [2] = test: Serum chemistries after 28-day dermal exposure; format: in vivo; conditions: 28 days
Method in brief: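 Female B6C3F1 mice received daily dorsal ear application (25 μl/ear, acetone vehicle). About 24 h after the last dose, blood was taken by cardiac puncture. Serum was separated by centrifugation and stored at −20 °C. ALKP, BUN, glucose and cholesterol were read on a Catalyst DX analyzer. Data are mean ± SE of 4–5 mice, ANOVA with Dunnett's; ALKP was also tested by linear regression (p < 0.05).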

liver = test: Liver histopathology after 28-day dermal exposure; format: in vivo, B6C3F1 mice; conditions: 0.5%, 28 days
Method in brief: (§1)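 Female B6C3F1 mice (5/group) received 25 μl/ear on the dorsal ear surfaces daily, with acetone as vehicle. Tissues were formalin-fixed about 24 h after the last dose: liver remainder, half spleen, right kidney and half ear pinna. Sections were paraffin-embedded, cut at 5 μm and stained with H&E. A veterinary pathologist read them per STP guideline and graded 1 (minimal) to 5 (severe) by extent.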

[3] = test system: auricular draining lymph nodes (dLNs); test: Draining lymph node phenotyping by flow cytometry after 28-day dermal exposure; format: in vivo, B6C3F1 mice; conditions: 0.5%, 28 days
Method in brief: (§2)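 Female B6C3F1 mice (5/group) received 25 μl/ear daily to the dorsal ears in acetone. About 24 h after the last dose, tissues went into RPMI: both auricular dLNs, half spleen and one ear pinna. Single-cell suspensions were acquired on an LSR II, with populations gated per supplemental strategy and FMO gating controls. Results are mean ± SE, n=5, by one-way ANOVA.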

[4] = PFAS concentration in pooled urine; format: in vivo, B6C3F1 mice; conditions: B6C3F1, mouse, urine, topical, 0.5 % w/v
Method in brief: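 Urine was caught in a weigh boat as it was excreted during CO2 euthanasia, about 24 h after the final daily ear dose (25 μl/ear, acetone vehicle; female B6C3F1 mice). The 5 mice per group were pooled, with variable volume. Samples underwent solid-phase extraction and LC/MS/MS, as linear isomer for short-chain analytes and linear plus branched for the comparator. Each group gave a single value without statistics.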

[5] = ref ATSDR, 2021; cited from earlier work
B6C3F1 mice [6] = test: Organ weights and body weight after 28-day dermal exposure; format: in vivo; conditions: 0.5%, 28 days
kidney, spleen = test: Kidney and spleen histopathology after 28-day dermal exposure; format: in vivo, B6C3F1 mice; conditions: 0.5%, 28 days
Method in brief: as §1

spleen = test: Spleen phenotyping by flow cytometry after 28-day dermal exposure; format: in vivo, B6C3F1 mice; conditions: 0.5%, 28 days
Method in brief: as §2

skin [7] = conditions: concentrations up to 2%; ref Shane et al., 2020; cited from earlier work
[8] = PFAS concentration in serum; format: in vivo, B6C3F1 mice; conditions: 0.5%, dermal, 28 days
Method in brief: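 Serum came by cardiac puncture about 24 h after the final daily ear dose (25 μl/ear, acetone vehicle; female B6C3F1 mice). Samples underwent solid-phase extraction and LC/MS/MS. Short-chain analytes were quantified as linear isomer only; the legacy comparator was quantified as linear plus branched. Data are mean ± SE of 4–5 mice, one-way ANOVA with Dunnett's vs vehicle.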

ear pinna [9] = test: Skin; format: in vivo, B6C3F1 mice; conditions: 0.5%, dermal, 28 days
Method in brief: (§3)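 Dosing was daily topical to both dorsal ears (25 μl/ear, acetone vehicle) in female B6C3F1 mice. Liver caudate lobe or half ear pinna was stored in RNAlater and homogenized in RLT buffer. RNA was isolated on RNeasy columns with DNase, and 1–2 μg was reverse-transcribed. TaqMan real-time PCR was read as 2−ΔΔCT vs vehicle, normalized to β-actin. Statistics: ANOVA/Dunnett's, or Kruskal-Wallis/Dunn's for unequal variance.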

liver (caudate) = test: Liver gene expression; format: in vivo, B6C3F1 mice; conditions: 0.5%, dermal, 28 days
Method in brief: as §3

skin [10] = test: Irritation at the site of dermal application; format: in vivo, B6C3F1 mice; conditions: 0.5%, 28 days
ear pinna [11] = test: Skin; format: in vivo, B6C3F1 mice; conditions: 0.5%, dermal, 28 days; remark: listed apart in the source
Method in brief: as §2

For O=C(O)C(F)(F)C(F)(F)C(F)(F)F [PFBA, heptafluorobutyric acid], the serum cholesterol (B6C3F1 mice [1]) is listed as “elevated cholesterol” and the serum glucose levels (B6C3F1 mice [1]) is listed as “increase in glucose levels”.

For O=C(O)C(F)(F)C(F)(F)C(F)(F)C(F)(F)C(F)(F)C(F)(F)C(F)(F)F [PFOA, perfluorooctanoic acid, reference compound], the “serum ALKP, increase” value (B6C3F1 mice [2]; 0.5%) was 112%, the “serum BUN” value (B6C3F1 mice [2]; 0.5%) was “No change” and the serum cholesterol (B6C3F1 mice [2]; 0.5%) was “No change”. The “serum glucose, decrease” value (B6C3F1 mice [2]; 0.5%) was 44%, the “serum alanine aminotransferase (ALT)” value (B6C3F1 mice [2]; any concentration, data not shown) was “No change” and the “liver hepatocellular hypertrophy (diffuse), marked (incidence)” value (liver) was 5/5. For the same compound, the “dLN B-cells” value [3] was “no B-cell changes”, the “dLN CD4^+ T-cells, cell number and frequency” value [3] was “decreased” and the “dLN MHCII MFI on B-cells” value [3] was “decrease”. The “dLN eosinophil cell number” value [3] was “decrease”, the “total dLN cellularity” value [3] was “neither PFOA (Supplemental Table 3) nor PFBA (Supplemental Table 9) induced changes” and the concentration at 24 h [4] was 260 µg/mL. For the same compound, the half-life in humans [5] was 2.1–10.1 years, the body weight (B6C3F1 mice [6]) was “significant decrease” and the “kidney weight (% body weight), increase” value (B6C3F1 mice [6]) was 8%. For the same compound, the “liver weight (% body weight), increase” value (B6C3F1 mice [6]) was 120%, the “spleen weight (% body weight), decrease” value (B6C3F1 mice [6]) was 41% and the “thymus weight (% body weight), decrease” value (B6C3F1 mice [6]) was 71%. For the same compound, the “spleen decreased lymphocyte cellularity, mild (incidence)” value (kidney, spleen) was 2/5, the “spleen MFI of MHCII on B-cells” value (spleen) was “decrease” and the “spleen MFI of MHCII on DCs” value (spleen) was “decrease”. For the same compound, the “spleen frequency of CD4^+ T-cells” value (spleen) was “increase”, the “spleen frequency of CD8^+ T-cells” value (spleen) was “increase” and the “spleen frequency of CD11b + Ly6C + cells” value (spleen) was “decrease”. For the same compound, the “spleen frequency of CD11b + Ly6C− cells” value (spleen) was “decrease”, the “spleen frequency of CD11b + cells” value (spleen) was “decrease” and the “spleen frequency of NK cells” value (spleen) was “decrease”. For the same compound, the “spleen frequency of neutrophils” value (spleen) was “increase”, the “spleen number of B-cells” value (spleen) was “significant decrease” and the “spleen number of CD4^+ T-cells” value (spleen) was “significant decrease”. The “spleen number of CD11b + Ly6C + cells” value (spleen) was “significant decrease”, the “spleen number of CD11b + Ly6C− cells” value (spleen) was “significant decrease” and the “spleen number of CD11b + cells” value (spleen) was “significant decrease”. The “spleen number of NK cells” value (spleen) was “significant decrease”, the “spleen number of eosinophils” value (spleen) was “significant decrease” and the “spleen number of total DCs” value (spleen) was “significant decrease”. For the same compound, the “spleen total cell number” value (spleen) was “significant decrease”, the “signs of skin irritation” value (skin [7]) was “did not show any signs of irritation” and the “PFAS serum concentration vs vehicle” value [8] was “significant increase”. The “skin Flg gene expression” value (ear pinna [9]) was “increased”, the “skin Pparγ gene expression” value (ear pinna [9]) was “significant decrease” and the “skin Pparδ gene expression” value (ear pinna [9]) was “slight significant increase”. For the same compound, the “skin Serpine1 gene expression” value (ear pinna [9]) was “significant increase”, the “liver Cd36 gene expression, increase” value (liver (caudate)) was 12.2 fold and the “liver Ehhadh gene expression, increase” value (liver (caudate)) was 57.7 fold. The “liver Lpl gene expression, increase” value (liver (caudate)) was 13.1 fold, the “liver Pparδ gene expression” value (liver (caudate)) was “decrease” and the “liver Serpine1 gene expression, increase” value (liver (caudate)) was 10.5 fold. The “irritation at the site of application” value (skin [10]) was “no irritation”, the “skin CD11b + F4/80+ DCs, frequency and cell number” value (ear pinna [11]) was “significantly decreased” and the “skin CD11b− F4/80 DCs, frequency and cell number” value (ear pinna [11]) was “significantly decreased”. For the same compound, the “skin CD11b− F/480+ DCs, frequency and cell number” value (ear pinna [11]) was “significantly decreased”, the “skin CD45^+ cells, frequency and cell number” value (ear pinna [11]) was “significantly decreased” and the “skin eosinophils, frequency and cell number” value (ear pinna [11]) was “significantly decreased”. For the same compound, the “skin total DCs, frequency and cell number” value (ear pinna [11]) was “significantly decreased”.

Reference: article PMC9989852 (Food and chemical toxicology : an international journal …, 2022)
